Activity calls are given as the source filed them. The rule behind the calls is not given here.
Tests used:
[1] = molecular target: T1, Serine/threonine-protein kinase ULK2 (Homo sapiens, UniProt Q8IYT8); assay: Inhibition of SUMO-tagged ULK2 (unknown origin) kinase domain expressed in KRX cells using [32P]-gamma-ATP and myelin basic protein substrate incubated for 7 mins; type: single protein
T1 sequence (Q8IYT8 whole entry): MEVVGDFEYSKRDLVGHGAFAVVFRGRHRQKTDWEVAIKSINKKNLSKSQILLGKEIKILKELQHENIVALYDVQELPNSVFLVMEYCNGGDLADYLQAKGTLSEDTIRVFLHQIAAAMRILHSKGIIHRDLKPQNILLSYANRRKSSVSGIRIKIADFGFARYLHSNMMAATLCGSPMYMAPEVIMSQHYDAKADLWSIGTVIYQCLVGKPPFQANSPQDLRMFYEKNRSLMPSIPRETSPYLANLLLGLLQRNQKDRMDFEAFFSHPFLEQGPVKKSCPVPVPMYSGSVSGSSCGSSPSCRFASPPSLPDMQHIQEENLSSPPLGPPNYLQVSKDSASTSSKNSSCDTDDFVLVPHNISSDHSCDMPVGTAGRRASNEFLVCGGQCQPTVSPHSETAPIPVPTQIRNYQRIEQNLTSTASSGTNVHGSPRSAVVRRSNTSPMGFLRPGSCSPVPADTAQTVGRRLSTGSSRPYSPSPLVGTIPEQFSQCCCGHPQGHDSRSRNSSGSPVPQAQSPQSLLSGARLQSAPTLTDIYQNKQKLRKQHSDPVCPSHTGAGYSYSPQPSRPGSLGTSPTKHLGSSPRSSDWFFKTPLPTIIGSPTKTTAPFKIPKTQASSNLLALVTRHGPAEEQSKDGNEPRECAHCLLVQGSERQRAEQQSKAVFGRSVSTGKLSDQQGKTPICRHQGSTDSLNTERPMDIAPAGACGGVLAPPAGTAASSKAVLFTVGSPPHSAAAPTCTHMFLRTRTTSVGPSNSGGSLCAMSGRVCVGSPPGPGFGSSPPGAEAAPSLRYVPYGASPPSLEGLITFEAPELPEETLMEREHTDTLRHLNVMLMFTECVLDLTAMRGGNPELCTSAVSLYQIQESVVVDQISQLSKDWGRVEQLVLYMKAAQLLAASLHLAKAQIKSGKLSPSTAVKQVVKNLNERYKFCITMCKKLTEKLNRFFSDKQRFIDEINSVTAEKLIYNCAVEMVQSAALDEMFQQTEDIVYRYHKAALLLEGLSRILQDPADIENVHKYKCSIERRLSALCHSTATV
How it was run: (§1)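 Enzyme at 5 nM with 50 µM cold ATP, 0.05 µCi/µl 32P-γ-ATP and 20 µM myelin basic protein as substrate. Reactions were spotted onto nitrocellulose, washed three times in 1% phosphoric acid, dried and imaged by phosphorimager. IC50 from curve fitting; duplicate.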

HeLa = assay: Inhibition of autophagy in human HeLa cells assessed as induction of LC3-I protein accumulation at 4 uM incubated for 24 hrs by immunoblotting method; type: functional, cell-based
How it was run: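 HeLa cells were grown in DMEM with 10% FBS to about 50% confluency, then given 4 µM compound or DMSO for 24 h. Cold-PBS wash, lysis in TBS pH 7.6 with 1% Triton-X, 0.2% SDS and protease/phosphatase inhibitors. Lysates were protein-normalized and immunoblotted for LC3-I/LC3-II, with actin as loading control.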

[2] = molecular target: T2, 3-phosphoinositide-dependent protein kinase 1 (Homo sapiens, UniProt O15530); assay: Inhibition of recombinant PDK1 (unknown origin) using PDK1tide substrate incubated for 7 mins
T2 sequence (O15530 whole entry): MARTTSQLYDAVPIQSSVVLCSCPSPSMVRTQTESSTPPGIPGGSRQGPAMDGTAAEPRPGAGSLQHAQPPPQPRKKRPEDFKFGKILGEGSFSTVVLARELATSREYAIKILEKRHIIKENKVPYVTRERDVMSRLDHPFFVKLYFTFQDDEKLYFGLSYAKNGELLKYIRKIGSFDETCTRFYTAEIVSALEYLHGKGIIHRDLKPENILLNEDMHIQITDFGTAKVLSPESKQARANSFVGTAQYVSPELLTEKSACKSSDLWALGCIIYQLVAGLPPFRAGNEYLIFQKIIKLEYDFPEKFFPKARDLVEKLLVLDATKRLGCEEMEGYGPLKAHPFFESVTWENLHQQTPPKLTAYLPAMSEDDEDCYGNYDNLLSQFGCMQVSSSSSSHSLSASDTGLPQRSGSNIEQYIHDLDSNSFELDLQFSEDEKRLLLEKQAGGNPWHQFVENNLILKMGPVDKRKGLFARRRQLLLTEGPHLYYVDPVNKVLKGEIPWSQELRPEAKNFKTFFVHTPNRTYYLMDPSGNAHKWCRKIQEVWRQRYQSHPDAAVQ
How it was run: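 Recombinant PDK1 at 5 nM with 50 µM synthetic PDK1tide in 50 mM HEPES pH 7.5, 10 mM MgCl2, 1 mg/ml BSA, 0.02% Triton-X and 50 µM DTT. Stopped after 7 min by spotting onto nitrocellulose, washed three times in 1% phosphoric acid and phosphorimaged. IC50 from curve fitting; duplicate.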

[3] = molecular target: T3, Serine/threonine-protein kinase ULK1 (Homo sapiens, UniProt O75385); assay: Inhibition of SUMO-tagged ULK1 (unknown origin) kinase domain expressed in KRX cells using [32P]-gamma-ATP and myelin basic protein substrate incubated for 7 mins; type: cell-based; how it was run: as §1
T3 sequence (O75385 whole entry): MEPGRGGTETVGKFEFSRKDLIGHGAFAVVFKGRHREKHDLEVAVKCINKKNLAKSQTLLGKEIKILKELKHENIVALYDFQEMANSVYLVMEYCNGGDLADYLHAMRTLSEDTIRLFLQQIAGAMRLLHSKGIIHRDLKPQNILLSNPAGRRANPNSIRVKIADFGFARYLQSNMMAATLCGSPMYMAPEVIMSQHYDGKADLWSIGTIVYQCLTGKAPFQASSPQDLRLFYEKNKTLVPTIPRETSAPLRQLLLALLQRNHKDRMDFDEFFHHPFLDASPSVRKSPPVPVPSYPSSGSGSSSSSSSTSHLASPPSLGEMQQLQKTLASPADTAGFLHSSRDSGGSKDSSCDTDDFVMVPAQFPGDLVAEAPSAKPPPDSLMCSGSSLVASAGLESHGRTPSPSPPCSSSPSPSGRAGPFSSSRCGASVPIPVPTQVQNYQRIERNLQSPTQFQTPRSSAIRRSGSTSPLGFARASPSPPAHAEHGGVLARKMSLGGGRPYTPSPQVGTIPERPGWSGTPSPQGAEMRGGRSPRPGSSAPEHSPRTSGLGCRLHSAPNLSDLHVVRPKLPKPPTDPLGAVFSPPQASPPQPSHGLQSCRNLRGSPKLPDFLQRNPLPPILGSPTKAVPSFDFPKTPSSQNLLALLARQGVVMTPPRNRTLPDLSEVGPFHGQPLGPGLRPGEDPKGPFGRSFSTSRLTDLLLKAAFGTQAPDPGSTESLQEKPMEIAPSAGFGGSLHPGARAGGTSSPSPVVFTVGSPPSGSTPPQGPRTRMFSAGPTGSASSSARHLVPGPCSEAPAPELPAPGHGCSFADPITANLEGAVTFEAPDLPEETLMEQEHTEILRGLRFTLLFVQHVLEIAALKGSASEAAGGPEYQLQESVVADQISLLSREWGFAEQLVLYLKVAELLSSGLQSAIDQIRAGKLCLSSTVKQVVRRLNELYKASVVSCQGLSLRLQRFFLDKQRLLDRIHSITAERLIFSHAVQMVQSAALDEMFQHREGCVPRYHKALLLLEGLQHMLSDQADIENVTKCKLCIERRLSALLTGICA

IC50 [1] [nM]	IC50 [2] [nM]	IC50 [3] [nM]	Structure (SMILES)	Activity (HeLa)
310	65	87	O=C(NCCCNc1nc(Nc2cccc(NC(=O)N3CCCC3)c2)ncc1I)c1cccs1 [BX-795]	Active
–	421	–	O=C(NCCCNc1nc(Nc2cccc(CN3CCOCC3)c2)ncc1C1CC1)C1CCC1	Active
200	56	67	O=C(NCCCNc1nc(Nc2cccc(NC(=O)N3CCCC3)c2)ncc1I)C1CC1	Active
